Data on one molecule can be found in ChEMBL document CHEMBL4007401, “Lynamicin D an antimicrobial natural product affects splicing by inducing the expression of SR protein kinase 1” (2017).

Active and inactive are the calls of the source. The calls are words filed in the database; no cut-off is given here.

The subject of test [1] is HeLa. Briefly: Modulation of SRPK1 pre-mRNA splicing in human HeLa cells assessed as increase in SRPK1 pre-mRNA level at 10 to 30 uM after 24 hrs by RT-PCR method relative to control. The class given is cell-based. In short, it runs like this: (§1)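 Total RNA from cells treated 24 h or control taken with TRIZOL. 1 µg reverse transcribed with random hexamers. SRPK1 amplified 27 cycles (95 °C 40 s, 66 °C 40 s, 72 °C 60 s); actin reference annealed at 60 °C. Products on 1% agarose, ethidium bromide. SRPK1/actin ratio by densitometry.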

Test [2] has as its system HeLa. Briefly: Modulation of alternative splicing of SMN2 exons 6 to 8 pre-mRNA (unknown origin) expressed in human HeLa cells assessed as inclusion of exon-7 up to 20 uM after 24 hrs by ethidium bromide staining based agarose gel electrophoresis method. The class given is cell-based. In short, it runs like this: (§2)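 HeLa (2 x 10exp4) transfected with 0.5 µg pSMN2 (exons 6-8) or pSRp20 (exons 3-5), or 1 µg pSVIRB (rat insulin exons 1-3). After 4 h, medium replaced with lynamicin D (0-20 µM; results cite 10, 20, 30 µM) or DMSO. RNA at 24 h, 1 µg RT, 30 PCR cycles, annealing 60 °C (SRp20 55 °C). Agarose gels; upper/lower band ratio. Means ±SE, n=3.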

Test [3] is filed under the species Homo sapiens. Nature of the test: Modulation of SRPK1 pre-mRNA splicing in human T98G cells assessed as increase in SRPK1 protein level at 10 to 30 uM after 24 hrs by Western blot method relative to control. The format is cell-based. In short, it runs like this:
(§3)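 Lysis in 1% Triton X-100, 20 mM Hepes-KOH pH 7.5, 150 mM NaCl, 1 mM PMSF, 30 min on ice, needle-sheared, spun 13,000 g 15 min. Equal protein on 10% SDS-PAGE. Endogenous SRPK1 probed with mouse monoclonal anti-SRPK1, GAPDH as loading control, AP secondary with BCIP/NBT; SRPK1/GAPDH by densitometry.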
(Immunoblotting shows a protein as a band on a membrane.)

The subject of the next test is HeLa (Homo sapiens). Nature of the test: Modulation of alternative splicing of SRp20 exons […] pre-mRNA (unknown origin) expressed in human HeLa cells assessed as inclusion of exon-4 up to 20 uM after 24 hrs by ethidium bromide staining based agarose gel electrophoresis method.
The next test is filed under the species Rattus norvegicus. Nature of the test: Modulation of constitutive splicing of rat insulin exons 1 to 3 pre-mRNA expressed in human T98G cells assessed as retention of introns up to 20 uM after 24 hrs by ethidium bromide staining based agarose gel electrophoresis method. The format is cell-based.
The subject of test [4] is HeLa. Briefly: Cytotoxicity against human HeLa cells assessed as cell viability at 30 uM after 48 hrs by MTT assay relative to control. The settings on record: read-out: Activity. The class given is functional. The method in brief:
(§4)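 Cells seeded at 10^4 per well, exposed 24 h later to lynamicin D (0-20 µM in methods; 30 µM stated in results) for 48 h. Then 4 h with 0.5 mg/ml MTT, crystals dissolved in 10% SDS in 0.01 N HCl, A570 read. Blanked against DMSO; medium-only cells = 100% viability. Means ±SE, three independent experiments.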
(Tetrazolium assays rely on reduction of a dye to a coloured formazan, in cell work by metabolically active cells.)

Another test relates to T98G. Nature of the test: Cytotoxicity against human T98G cells assessed as cell viability at 30 uM after 48 hrs by MTT assay relative to control. The format is functional. As to conditions: read-out: Activity. In short, it runs like this: as §4
The test system of test [5] is A549. Nature of the test: Modulation of constitutive splicing of rat insulin exons 1 to 3 pre-mRNA expressed in human A549 cells assessed as retention of introns up to 20 uM after 24 hrs by ethidium bromide staining based agarose gel electrophoresis method. The class given is cell-based.
The target of test [6] is SRSF protein kinase 1 (Homo sapiens) (UniProt Q96SB4). Nature of the test: Inhibition of GST-tagged SRPK1 (unknown origin) at 5 to 30 uM using GST-LBRNt (62 to 92 residues) as substrate by SDS-PAGE based autoradiography. The method in brief: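 Radioactive kinase reaction, 25 µL: 12 mM Hepes pH 7.5, 10 mM MgCl2, 25 µM ATP, 0.5 µg recombinant GST-SRPK1, 1 µg GST-LBRNt(62-92) (LBR N-terminal RS-containing fragment) as substrate. Lynamicin D 0-30 µM or SRPIN340 5 µM. Products run on 12% SDS-PAGE, Coomassie-stained and autoradiographed; incorporation measured by excising bands and scintillation counting.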

The test system of test [7] is HeLa. Nature of the test: Modulation of alternative splicing of SRp20 exons […] pre-mRNA (unknown origin) expressed in human HeLa cells assessed as inclusion of exon-4 up to 20 uM after 24 hrs by ethidium bromide staining based agarose gel electrophoresis method. The class given is cell-based. The method in brief: as §2
The nature of test [8]: Modulation of alternative splicing of SRp20 exons […] pre-mRNA (unknown origin) expressed in human T98G cells assessed as inclusion of exon-4 up to 20 uM after 24 hrs by ethidium bromide staining based agarose gel electrophoresis method. The class given is cell-based.
For test [9], the system named is HeLa. Nature of the test: Modulation of constitutive splicing of rat insulin exons 1 to 3 pre-mRNA expressed in human HeLa cells assessed as retention of introns up to 20 uM after 24 hrs by ethidium bromide staining based agarose gel electrophoresis method. The class given is cell-based. The method in brief:
as §2

For test [10], the system named is A549. Briefly: Modulation of SRPK1 pre-mRNA splicing in human A549 cells assessed as increase in SRPK1 pre-mRNA level at 10 to 30 uM after 24 hrs by RT-PCR method relative to control. The class given is cell-based. In short, it runs like this:
as §1

Test [11] is filed under the species Homo sapiens. Briefly: Modulation of SRPK1 pre-mRNA splicing in human T98G cells assessed as increase in SRPK1 pre-mRNA level at 10 to 30 uM after 24 hrs by RT-PCR method relative to control. The format is cell-based. The method in brief: as §1
Test [12] concerns HeLa. Nature of the test: Modulation of SRPK1 pre-mRNA splicing in human HeLa cells assessed as effect on intracellular localization of SRPK1 at 30 uM after 24 hrs by DAPI staining based immunofluorescence microscopic method. The class given is cell-based.
Test [13] relates to A549. Nature of the test: Cytotoxicity against human A549 cells assessed as cell viability at 30 uM after 48 hrs by MTT assay relative to control. The format is functional. As to conditions: A549, 48 h, read-out: Activity. The method in brief: as §4
The test system of test [14] is HeLa. Briefly: Modulation of constitutive splicing of rat insulin exons 1 to 3 pre-mRNA expressed in human HeLa cells assessed as retention of introns up to 20 uM after 24 hrs by ethidium bromide staining based agarose gel electrophoresis method.
The test system of test [15] is A549. Briefly: Modulation of SRPK1 pre-mRNA splicing in human A549 cells assessed as increase in SRPK1 protein level at 10 to 30 uM after 24 hrs by Western blot method relative to control. The format is cell-based. The method in brief:
as §3

Test [16] concerns HeLa. Nature of the test: Modulation of SRPK1 pre-mRNA splicing in human HeLa cells assessed as increase in SRPK1 protein level at 10 to 30 uM after 24 hrs by Western blot method relative to control. The format is cell-based. The method in brief:
as §3

Sequence of SRSF protein kinase 1 (Homo sapiens) (Q96SB4 whole entry, the tested form may be a part): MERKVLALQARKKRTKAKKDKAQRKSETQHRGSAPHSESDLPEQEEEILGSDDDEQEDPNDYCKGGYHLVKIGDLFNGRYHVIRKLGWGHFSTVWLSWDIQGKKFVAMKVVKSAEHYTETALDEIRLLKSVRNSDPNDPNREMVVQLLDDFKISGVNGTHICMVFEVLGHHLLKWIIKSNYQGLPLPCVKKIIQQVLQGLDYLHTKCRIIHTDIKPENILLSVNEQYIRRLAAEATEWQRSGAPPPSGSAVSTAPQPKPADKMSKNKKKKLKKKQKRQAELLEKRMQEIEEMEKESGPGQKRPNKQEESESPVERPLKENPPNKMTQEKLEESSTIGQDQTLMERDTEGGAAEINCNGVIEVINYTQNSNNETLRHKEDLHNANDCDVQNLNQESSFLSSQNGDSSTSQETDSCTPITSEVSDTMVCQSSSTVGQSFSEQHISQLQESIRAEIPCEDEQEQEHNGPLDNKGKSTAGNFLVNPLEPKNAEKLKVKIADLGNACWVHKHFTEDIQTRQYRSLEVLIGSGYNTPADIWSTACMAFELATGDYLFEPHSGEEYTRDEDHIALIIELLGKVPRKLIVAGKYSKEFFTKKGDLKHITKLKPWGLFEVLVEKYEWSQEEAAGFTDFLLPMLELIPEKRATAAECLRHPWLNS

Turning to `COC(=O)c1[nH]c(C(=O)OC)c(-c2c[nH]c3ccc(Cl)cc23)c1-c1c[nH]c2ccc(Cl)cc12` [LYNAMICIN D], the fold change (FC) in the test with HeLa [1] stood at 3; with HeLa [16] it was 1.9. Further, the outcome in the test on HeLa [2], in the test filed under Homo sapiens [3], with HeLa (Homo sapiens), in the test filed under Rattus norvegicus, in the test with A549 [5] and in the test with HeLa [7] was Active. The result (in test [8]; in the test with HeLa [9]; in the test with A549 [10]; in the test filed under Homo sapiens [11]; in the test with HeLa [14]; in the test on A549 [15]) was Active. In addition, the viability at 30 µM in the test on HeLa [4] was 82%; in the test with T98G, 91%; in the test on A549 [13] it was 88%. The inhibition result in test [6] is “inactive”. Besides, the outcome in the test on HeLa [12] was inactive.
